Data from ChEMBL document CHEMBL2057182, “Synthesis and biological evaluation of α-methylidene-δ-lactones with 3,4-dihydrocoumarin skeleton” (Bioorg Med Chem, 2012).
Values after ≈ are worked out from the molar mass of the structure shown.

Legend:
HT-29 = assay: Cytotoxicity against human HT-29 cells after 48 hrs by MTT assay; format: functional, cell-based; settings: HT-29, 48 h
How it was run: (§1)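 ECACC cells; leukemias in RPMI 1640, MCF-7 and HT-29 in DMEM, each with 10% heat-inactivated FBS plus penicillin/streptomycin, 37 °C, 5% CO2. 8 × 10^3 cells/well seeded, compounds added after 24 h at 10^-7 to 10^-3 M (DMSO diluted in medium) for 48 h. MTT 2 h, formazan dissolved in DMSO, A560 against untreated control. IC50 from concentration–response curves, mean ± SD of at least three experiments.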

HUVEC = assay: Cytotoxicity against human HUVEC cells after 48 hrs by MTT assay; format: cell-based
How it was run: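 HUVECs cultured as the supplier directs, used at passages 3–8, 37 °C, 5% CO2. Seeded at 8 × 10^3/well, treated after 24 h with compounds at 10^-7 to 10^-3 M (DMSO diluted in complete medium) for 48 h. MTT 2 h, DMSO-solubilized formazan read at 560 nm against untreated cells. IC50 from concentration–response curves, at least three experiments.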

NALM-6 = assay: Cytotoxicity against human NALM6 cells after 48 hrs by MTT assay; format: functional, cell-based; settings: NALM-6, 48 h; how it was run: as §1
HL-60 = assay: Cytotoxicity against human HL60 cells after 48 hrs by MTT assay; format: functional, cell-based; settings: HL-60, 48 h; how it was run: as §1
MCF7 = assay: Cytotoxicity against human MCF7 cells after 48 hrs by MTT assay; format: functional, cell-based; settings: MCF7, 48 h; how it was run: as §1
Pseudomonas aeruginosa = assay: Antibacterial activity against Pseudomonas aeruginosa NCTC 6749 after 24 hrs by broth microdilution assay; format: functional; settings: NCTC 6749, 24 h
How it was run: (§2)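 MIC by broth microdilution per CLSI, compounds from 20.0 mg/mL DMSO stocks tested at 3.125–400.0 µg/mL (eight twofold dilutions) in Mueller-Hinton broth or RPMI-1640. MIC is the concentration that inhibits growth during 24 h culture, turbidity equal to blank A600 (0.06). Highest final DMSO 2.0%.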

Staphylococcus aureus [1] = assay: Antibacterial activity against methicillin-resistant Staphylococcus aureus D5 patient isolate after 24 hrs by broth microdilution assay; format: functional; settings: D5, 24 h
How it was run: (§3)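 Broth microdilution in Mueller-Hinton broth, compounds from 20.0 mg/mL DMSO stocks tested over 3.125–400.0 µg/mL (eight twofold dilutions), DMSO at most 2.0% final. MIC is the lowest concentration inhibiting growth over 24 h culture, with turbidity equal to the A600 of a medium blank (0.06). Run under CLSI guidance with ATCC quality-control strains.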

Enterococcus faecalis = assay: Antibacterial activity against Enterococcus faecalis ATCC 29212 after 24 hrs by broth microdilution assay; format: functional; settings: ATCC 29212, 24 h; how it was run: as §2
Staphylococcus aureus [2] = assay: Antibacterial activity against methicillin-resistant Staphylococcus aureus D5 patient isolate incubated for 24 hrs followed by washout measured after 24 hrs by broth microdilution assay; format: functional; settings: D5, 24 h
How it was run: (§4)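 MBC: after the 24 h broth microdilution MIC run (3.125–400.0 µg/mL in Mueller-Hinton broth, DMSO at most 2.0%), 10 µL from the MIC, 2× MIC and 4× MIC wells was subcultured into compound-free broth for 24 h. MBC is the lowest concentration with no visible growth, i.e. at least 99.9% kill of the original inoculum; bactericidal if MBC is at most 4× MIC.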

Escherichia coli = assay: Antibacterial activity against Escherichia coli NCTC 8196 after 24 hrs by broth microdilution assay; format: functional; settings: NCTC 8196, 24 h; how it was run: as §2
Staphylococcus aureus [3] = assay: Antibacterial activity against methicillin-resistant Staphylococcus aureus A7 patient isolate incubated for 24 hrs followed by washout measured after 24 hrs by broth microdilution assay; format: functional; settings: A7, 24 h; how it was run: as §4
Candida albicans = assay: Antifungal activity against Candida albicans ATCC 10231 after 24 hrs by broth microdilution assay; format: functional; settings: ATCC 10231, 24 h; how it was run: as §2
Staphylococcus aureus [4] = assay: Antibacterial activity against methicillin-resistant Staphylococcus aureus A7 patient isolate after 24 hrs by broth microdilution assay; format: functional; settings: A7, 24 h; how it was run: as §3
Staphylococcus aureus [5] = assay: Antibacterial activity against methicillin-resistant Staphylococcus aureus A3 patient isolate after 24 hrs by broth microdilution assay; format: functional; settings: A3, 24 h; how it was run: as §3
Staphylococcus aureus [6] = assay: Antibacterial activity against methicillin-sensitive Staphylococcus aureus ATCC 29213 after 24 hrs by broth microdilution assay; format: functional; settings: ATCC 29213, 24 h; how it was run: as §3
Staphylococcus aureus [7] = assay: Antibacterial activity against methicillin-sensitive Staphylococcus aureus ATCC 29213 incubated for 24 hrs followed by washout measured after 24 hrs by broth microdilution assay; format: functional; settings: ATCC 29213, 24 h; how it was run: as §4
Staphylococcus aureus [8] = assay: Antibacterial activity against methicillin-resistant Staphylococcus aureus A3 patient isolate incubated for 24 hrs followed by washout measured after 24 hrs by broth microdilution assay; format: functional; settings: A3, 24 h; how it was run: as §4
[9] = Therapeutic index ratio of IC50 for human HUVEC cells to IC50 for human HL60 cells; format: cell-based; settings: HUVEC cells versus HL60 cells
[10] = Therapeutic index ratio of IC50 for human HUVEC cells to IC50 for human MCF7 cells; format: cell-based; settings: HUVEC cells versus MCF7 cells, read-out: Ratio IC50
[11] = Therapeutic index ratio of IC50 for human HUVEC cells to IC50 for human NALM6 cells; format: cell-based; settings: HUVEC cells versus NALM6 cells, read-out: Ratio IC50

| Compound | IC50 (HT-29) | IC50 (HUVEC) | IC50 (NALM-6) | IC50 (HL-60) | IC50 (MCF7) | other results |
| --- | --- | --- | --- | --- | --- | --- |
| C=C1C(=O)Oc2cc(OC)ccc2C1C (centres undefined) | 70 µM | 57.4 µM | 53.6 µM | 54.5 µM | 73 µM | – |
| C=C1C(=O)Oc2cc(OC)ccc2C1CCCC (centres undefined) | 10.2 µM | 5.1 µM | 6.2 µM | 5.4 µM | 7.1 µM | MIC (Pseudomonas aeruginosa): > 400 µg/mL; MIC (Staphylococcus aureus [1]): 50 µg/mL (≈ 203 µM); MIC (Enterococcus faecalis): 200 µg/mL (≈ 812 µM); MBC (Staphylococcus aureus [2]): 200 µg/mL (≈ 812 µM); MIC (Escherichia coli): > 400 µg/mL; MBC (Staphylococcus aureus [3]): 100 µg/mL (≈ 406 µM); MIC (Candida albicans): > 400 µg/mL; MIC (Staphylococcus aureus [4]): 50 µg/mL (≈ 203 µM); MIC (Staphylococcus aureus [5]): 50 µg/mL (≈ 203 µM); MIC (Staphylococcus aureus [6]): 50 µg/mL (≈ 203 µM); MBC (Staphylococcus aureus [7]): 100 µg/mL (≈ 406 µM); MBC (Staphylococcus aureus [8]): 100 µg/mL (≈ 406 µM) |
| C=C1C(=O)Oc2cc(OC)ccc2C1C(C)C (centres undefined) | 1.7 µM | 3.12 µM | 0.85 µM | 0.56 µM | 0.87 µM | MIC (Pseudomonas aeruginosa): > 400 µg/mL; selectivity ratio [9]: 5.6; selectivity ratio [10]: 4; MIC (Escherichia coli): > 400 µg/mL; MIC (Candida albicans): > 400 µg/mL; selectivity ratio [11]: 4 |
| C=CC1C(=C)C(=O)Oc2cc(OC)ccc21 (centres undefined) | 42 µM | 57.3 µM | 56.6 µM | 51.7 µM | 62 µM | – |
| C=C1C(=O)Oc2cc(OC)cc(OC)c2C1C (centres undefined) | 7.2 µM | – | 6 µM | 5.2 µM | 4.1 µM | – |
| C=C1C(=O)Oc2cc(OC)cc(OC)c2C1CCCC (centres undefined) | 5.2 µM | – | 4.6 µM | 3.4 µM | 3.3 µM | – |
| C=C1C(=O)Oc2cc(OC)cc(OC)c2C1C(C)C (centres undefined) | 2.2 µM | – | 3 µM | 1.3 µM | 2.1 µM | – |
| C=CC1C(=C)C(=O)Oc2cc(OC)cc(OC)c21 (centres undefined) | 5.9 µM | – | 9.3 µM | 8.4 µM | 6.2 µM | – |
| C=C1C(=O)Oc2cc3c(cc2C1C)OCO3 (centres undefined) | 38.4 µM | – | 60.7 µM | 59.4 µM | 40.9 µM | – |
| C=C1C(=O)Oc2cc3c(cc2C1CCCC)OCO3 (centres undefined) | 1.8 µM | – | 0.6 µM | 0.75 µM | 0.54 µM | – |
| C=C1C(=O)Oc2cc3c(cc2C1C(C)C)OCO3 (centres undefined) | 1.5 µM | – | 0.7 µM | 3.3 µM | 0.87 µM | – |
| C=CC1C(=C)C(=O)Oc2cc3c(cc21)OCO3 (centres undefined) | 6.2 µM | – | 7.82 µM | 7.85 µM | 9.8 µM | – |
| C=C1C(=O)Oc2ccc3ccccc3c2C1C (centres undefined) | 7.26 µM | 6.69 µM | 5.5 µM | 4.8 µM | 5.17 µM | – |
| C=C1C(=O)Oc2ccc3ccccc3c2C1CCCC (centres undefined) | 2.9 µM | 3.83 µM | 2.1 µM | 0.72 µM | 2.75 µM | MIC (Pseudomonas aeruginosa): > 400 µg/mL; MIC (Staphylococcus aureus [1]): 3.12 µg/mL (≈ 11.7 µM); MIC (Enterococcus faecalis): 25 µg/mL (≈ 93.9 µM); MBC (Staphylococcus aureus [2]): 6.25 µg/mL (≈ 23.5 µM); MIC (Escherichia coli): > 400 µg/mL; MBC (Staphylococcus aureus [3]): 6.25 µg/mL (≈ 23.5 µM); MIC (Candida albicans): > 400 µg/mL; MIC (Staphylococcus aureus [4]): 6.25 µg/mL (≈ 23.5 µM); MIC (Staphylococcus aureus [5]): 3.12 µg/mL (≈ 11.7 µM); MIC (Staphylococcus aureus [6]): 6.25 µg/mL (≈ 23.5 µM); MBC (Staphylococcus aureus [7]): 12.5 µg/mL (≈ 46.9 µM); MBC (Staphylococcus aureus [8]): 6.25 µg/mL (≈ 23.5 µM) |
| C=C1C(=O)Oc2ccc3ccccc3c2C1C(C)C (centres undefined) | 2.67 µM | 4.03 µM | 0.72 µM | 0.7 µM | 0.48 µM | MIC (Pseudomonas aeruginosa): > 400 µg/mL; selectivity ratio [9]: 5.8; selectivity ratio [10]: 8; MIC (Escherichia coli): > 400 µg/mL; MIC (Candida albicans): > 400 µg/mL; selectivity ratio [11]: 5.6 |
| C=CC1C(=C)C(=O)Oc2ccc3ccccc3c21 (centres undefined) | 9.7 µM | 6.1 µM | 6 µM | 5.7 µM | 4.7 µM | – |
| C=C1C(=O)Oc2ccc3ccc(O)cc3c2C1C (centres undefined) | 4.3 µM | – | 5.77 µM | 5.81 µM | 6.22 µM | – |
| C=C1C(=O)Oc2ccc3ccc(O)cc3c2C1CCCC (centres undefined) | 1.73 µM | – | 0.56 µM | 0.62 µM | 1.88 µM | – |
| C=C1C(=O)Oc2ccc3ccc(O)cc3c2C1C(C)C (centres undefined) | 0.49 µM | – | 0.59 µM | 0.58 µM | 0.36 µM | – |
| C=CC1C(=C)C(=O)Oc2ccc3ccc(O)cc3c21 (centres undefined) | 6.5 µM | – | 0.79 µM | 3.43 µM | 4.8 µM | – |
